Experimental findings from ChEMBL document CHEMBL4270482, “Cytotoxic Fusicoccane-Type Diterpenoids from Streptomyces violascens Isolated from Ailuropoda melanoleuca Feces” (J Nat Prod, 2017) are described below.

The subject of assay [1] is NCI-H460. Description: Cytotoxicity against human NCI-H460 cells assessed as inhibition of growth at 200 uM incubated for 72 hrs by MTT assay. Type of assay: functional. The note with it: for inhibition at 200 µM: NCI-H460, 72 h. On the technique in general: Tetrazolium assays rely on reduction of a dye to a coloured formazan, in cell work by metabolically active cells.

For assay [2], the system named is HCT-116. Description: Cytotoxicity against human HCT116 cells assessed as inhibition of growth at 200 uM incubated for 72 hrs by MTT assay. Type of assay: functional. Conditions: for inhibition at 200 µM: HCT-116, 72 h.
Assay [3] has as its system HCT-116. The assay can be described thus: Cytotoxicity against human HCT116 cells assessed as inhibition of growth incubated for 72 hrs by MTT assay. Conditions: HCT-116, 72 h. The class given is functional, cell-based. In short, it runs like this: (§1)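 Cells grown in RPMI-1640 or DMEM with 10% heat-inactivated FBS. Exposed to six concentrations (100, 33, 10, 3.3, 1.0, 0.33 μM) for 72 h at 37 °C. MTT (5 mg/mL, 10 μL) added for 4 h, then medium removed and DMSO added, absorbance read at 570 nm. IC50 is the concentration giving 50% lower absorbance than control. Mean ± SD of three independent experiments; adriamycin positive control.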

The test system of assay [4] is HeLa. The assay can be described thus: Cytotoxicity against human HeLa cells assessed as inhibition of growth incubated for 72 hrs by MTT assay. Type of assay: functional, cell-based. The essentials:
as §1

The subject of assay [5] is SMMC-7721. The assay can be described thus: Cytotoxicity against human SMMC7721 cells assessed as inhibition of growth incubated for 72 hrs by MTT assay. The class given is functional, cell-based. The note with it: SMMC-7721, 72 h. In short, it runs like this: as §1
The subject of assay [6] is NCI-H460. The assay can be described thus: Cytotoxicity against human NCI-H460 cells assessed as inhibition of growth incubated for 72 hrs by MTT assay. Type of assay: functional, cell-based. The note with it: NCI-H460, 72 h. The essentials:
as §1

In assay [7] the test system is HeLa. Description: Cytotoxicity against human HeLa cells assessed as inhibition of growth at 200 uM incubated for 72 hrs by MTT assay. Type of assay: functional.
Assay [8] relates to SMMC-7721. Description: Cytotoxicity against human SMMC7721 cells assessed as inhibition of growth at 200 uM incubated for 72 hrs by MTT assay. Conditions: for inhibition at 200 µM: SMMC-7721, 72 h. Type of assay: functional.
For assay [9], the system named is BGC-823. The assay can be described thus: Cytotoxicity against human BGC823 cells assessed as inhibition of growth incubated for 72 hrs by MTT assay. Type of assay: functional, cell-based. Conditions: BGC-823, 72 h. The essentials: as §1
Assay [10] relates to BGC-823. The assay can be described thus: Cytotoxicity against human BGC823 cells assessed as inhibition of growth at 200 uM incubated for 72 hrs by MTT assay. Type of assay: functional. Conditions: for inhibition at 200 µM: BGC-823, 72 h.
The subject of assay [11] is SMMC-7721. The assay can be described thus: Inhibition of MMP2 protein expression in human SMMC7721 cells at […] to 5.49 uM incubated for 24 hrs by Western blot analysis. The class given is functional, cell-based. In short, it runs like this: (§2)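 SMMC7721 cells (5 × 10^5/well) treated with 0.61, 1.83 or 5.49 μM for 24 h, then lysed in RIPA buffer with protease inhibitors for 40 min on ice. Protein (60 μg) resolved on 10% SDS-PAGE and transferred to PVDF. Probed with MMP-2 or MMP-9 primary antibody and peroxidase-conjugated secondary, detected by chemiluminescence, normalized to GAPDH.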
For orientation: A western blot detects proteins with antibodies after separation by electrophoresis.

Assay [12] deals with Matrix metalloproteinase-9 (Homo sapiens) (UniProt P14780). Description: Inhibition of MMP9 activity in human SMMC7721 cells incubated for 24 hrs by gelatin zymography. Type of assay: cell-based. In short, it runs like this: (§3)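 SMMC7721 cells (2 × 10^5/well) treated with 0.61, 1.83 or 5.49 μM for 24 h. Culture supernatants run on 10% SDS-PAGE containing 0.1% gelatin. Gels washed in 2.5% Triton X-100 (three 1-h washes), then incubated 36 h at 37 °C in 50 mM Tris-HCl, 10 mM CaCl2, 1 μM ZnCl2, 0.2 M NaCl, pH 7.6. Coomassie R250 stain; bands at 72 kDa (MMP-2) and 92 kDa (MMP-9) quantified by densitometry. Mean ± SD, n = 3.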

The test system of assay [13] is SMMC-7721. The assay can be described thus: Inhibition of MMP9 protein expression in human SMMC7721 cells at […] to 5.49 uM incubated for 24 hrs by Western blot analysis. The class given is functional, cell-based. In short, it runs like this: as §2
Assay [14] deals with SMMC-7721. The assay can be described thus: Cytotoxicity against human SMMC7721 cells assessed as inhibition of growth at 0.6 to 5.5 uM incubated for 24 hrs by MTT assay. Type of assay: functional, cell-based. The essentials: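 SMMC7721 viability measured by MTT after exposure to 0, 0.61, 1.83, 5.49 or 16.5 μM for 0, 24, 48 and 72 h. Vehicle-treated cells served as control. Mean ± SD, n = 3.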

The subject of assay [15] is SMMC-7721. Description: Inhibition of cell migration of human SMMC7721 cells incubated for 24 hrs by H and E staining based transwell chamber assay. Type of assay: functional. In short, it runs like this:
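Transwell migration: 4 × 10^5 SMMC7721 cells in RPMI-1640 with 0.1% FBS plus 0.61, 1.83 or 5.49 μM placed in upper chamber; lower chamber held RPMI-1640 with 10% FBS. Cells on the lower membrane surface fixed in paraformaldehyde for 30 min and stained with H&E for 5 min. Methods give 6 h, legend gives 24 h. Vehicle control; mean ± SD, n = 3.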

In assay [16] the target is 72 kDa type IV collagenase (Homo sapiens) (UniProt P08253). The assay can be described thus: Inhibition of MMP2 activity in human SMMC7721 cells incubated for 24 hrs by gelatin zymography. Type of assay: cell-based. In short, it runs like this: as §3
The subject of assay [17] is SMMC-7721. Description: Inhibition of MMP9 gene expression in human SMMC7721 cells at […] to 5.49 uM incubated for 24 hrs by real-time PCR analysis. Type of assay: functional, cell-based. The essentials: (§4)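 SMMC7721 cells (5 × 10^5/well) treated with 0.61, 1.83 or 5.49 μM for 24 h. Total RNA analysed by SYBR Green qPCR using MMP-2 and MMP-9 specific primers. Cycling: 95 °C for 10 min, then 44 cycles of 95 °C 10 s, 60 °C 20 s, 72 °C 20 s. GAPDH internal control.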

The test system of assay [18] is SMMC-7721. The assay can be described thus: Inhibition of cell adhesion of human SMMC7721 cells at 0.61 to 5.49 uM incubated for 1 hr by matrigel based assay. The class given is functional. The essentials:
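Wells coated overnight with Matrigel in 0.5% serum-free RPMI-1640, blocked with 2% BSA for 30 min and washed with PBS. SMMC7721 cells (2 × 10^4/well) added with 0.61, 1.83 or 5.49 μM and left to adhere for 1 h. Medium removed, 0.2% crystal violet applied for 10 min, dye dissolved in DMSO, OD read at 540 nm. Mean ± SD, n = 3.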

Assay [19] deals with SMMC-7721. Description: Inhibition of MMP2 gene expression in human SMMC7721 cells at […] to 5.49 uM incubated for 24 hrs by real-time PCR analysis. Type of assay: functional, cell-based. In short, it runs like this: as §4

Where a name gives a salt, the structure may show the parent alone. Calls of active or inactive are those of the source. The calls are words filed in the database; no cut-off is given here. A value given as a limit tells only on which side of the number the result lay.

72 kDa type IV collagenase (Homo sapiens), sequence (P08253 110-660 limits assumed): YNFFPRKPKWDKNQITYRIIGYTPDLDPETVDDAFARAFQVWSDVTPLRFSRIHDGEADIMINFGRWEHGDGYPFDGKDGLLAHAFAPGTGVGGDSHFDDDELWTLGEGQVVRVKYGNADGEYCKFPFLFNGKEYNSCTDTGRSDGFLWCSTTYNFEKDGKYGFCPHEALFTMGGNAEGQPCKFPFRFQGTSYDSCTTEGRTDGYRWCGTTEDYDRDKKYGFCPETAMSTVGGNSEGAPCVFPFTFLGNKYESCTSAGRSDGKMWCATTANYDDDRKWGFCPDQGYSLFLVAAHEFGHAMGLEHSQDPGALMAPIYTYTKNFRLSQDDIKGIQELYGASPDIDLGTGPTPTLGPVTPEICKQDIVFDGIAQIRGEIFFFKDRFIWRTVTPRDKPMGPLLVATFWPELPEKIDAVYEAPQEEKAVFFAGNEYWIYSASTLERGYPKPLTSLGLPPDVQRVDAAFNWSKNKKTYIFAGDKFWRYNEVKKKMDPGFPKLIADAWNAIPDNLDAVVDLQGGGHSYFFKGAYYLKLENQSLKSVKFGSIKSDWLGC
Matrix metalloproteinase-9 (Homo sapiens), sequence (P14780 whole entry): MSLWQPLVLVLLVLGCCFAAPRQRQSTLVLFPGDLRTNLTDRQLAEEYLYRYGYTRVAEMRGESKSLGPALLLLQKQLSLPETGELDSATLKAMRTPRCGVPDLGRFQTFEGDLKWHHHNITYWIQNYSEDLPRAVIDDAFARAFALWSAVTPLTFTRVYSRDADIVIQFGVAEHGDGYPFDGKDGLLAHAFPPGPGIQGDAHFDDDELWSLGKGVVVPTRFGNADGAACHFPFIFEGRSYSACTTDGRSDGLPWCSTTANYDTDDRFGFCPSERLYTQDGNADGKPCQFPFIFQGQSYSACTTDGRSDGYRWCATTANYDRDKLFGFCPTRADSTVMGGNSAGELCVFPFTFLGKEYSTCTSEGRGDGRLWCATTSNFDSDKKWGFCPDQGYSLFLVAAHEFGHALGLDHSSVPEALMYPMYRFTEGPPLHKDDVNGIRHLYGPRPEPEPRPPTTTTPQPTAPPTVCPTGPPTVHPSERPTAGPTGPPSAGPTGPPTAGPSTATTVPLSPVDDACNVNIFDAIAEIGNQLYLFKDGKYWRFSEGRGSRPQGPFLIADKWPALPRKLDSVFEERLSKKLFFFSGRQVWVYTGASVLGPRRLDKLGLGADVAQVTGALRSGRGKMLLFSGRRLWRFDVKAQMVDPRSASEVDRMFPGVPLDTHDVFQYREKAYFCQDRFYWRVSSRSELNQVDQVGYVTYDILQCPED

For the compound `CC(C)[C@H]1CC[C@]2(C)C[C@@H]3[C@H](CO)C[C@@H](O)[C@H]3[C@@](C)(O)C/C=C/12`, the inhibition at 200 µM with NCI-H460 [1], in the assay on HCT-116 [2], with HeLa [7], in the assay on SMMC-7721 [8] and with BGC-823 [10] was 90% each time. In addition, the half-inhibitory concentration (IC50) in the assay on HCT-116 [3], in the assay with HeLa [4], in the assay on SMMC-7721 [5], in the assay with NCI-H460 [6] and with BGC-823 [9] was above 100 µM each time.

For `CC(C)[C@H]1C[C@H](O)[C@]2(C)C[C@@H]3[C@H](CO)C[C@@H](O)[C@H]3[C@@](C)(O)C/C=C/12`, the inhibition at 200 µM in the assay with NCI-H460 [1], in the assay on HCT-116 [2], with HeLa [7], in the assay on SMMC-7721 [8] and in the assay with BGC-823 [10] was 50% in each case. The IC50 in the assay on HCT-116 [3], with HeLa [4], with SMMC-7721 [5], in the assay on NCI-H460 [6] and in the assay on BGC-823 [9] was above 100 µM in each case.

For the compound `CC(C)[C@H]1C[C@@H](O)[C@]2(C)C[C@@H]3[C@H](CO)C[C@@H](O)[C@H]3[C@@](C)(O)C/C=C/12`, the inhibition at 200 µM in the assay on NCI-H460 [1], with HCT-116 [2], in the assay on HeLa [7], in the assay on SMMC-7721 [8] and in the assay on BGC-823 [10] was 50% throughout. Moreover, the IC50 with HCT-116 [3], in the assay on HeLa [4], in the assay with SMMC-7721 [5], with NCI-H460 [6] and with BGC-823 [9] was above 100 µM in each case.

Turning to `COc1cccc2c1C(=O)c1c(O)c3c(c(O)c1C2=O)C[C@@](O)(C(=O)CO)C[C@@H]3O[C@H]1C[C@H](N)[C@H](O)[C@H](C)O1` [DOXORUBICIN HYDROCHLORIDE], the half-maximal inhibitory concentration (IC50) (as a rule, the point on the concentration scale where inhibition reaches its midpoint) is 1.4 µM with HCT-116 [3], 2.2 µM with SMMC-7721 [5], 1 µM in the assay on NCI-H460 [6] and 1.5 µM in the assay on BGC-823 [9].

Turning to `CCCC(=O)[C@@H](C)[C@H]1O[C@@](O)([C@H](C)C(=O)OC[C@H](C)[C@H]2CC[C@]3(C)C[C@@H]4[C@H](CO)C[C@@H](O)[C@H]4[C@@](C)(O)C/C=C/23)[C@H](C)C[C@H]1C`, the inhibition result with SMMC-7721 [11], with SMMC-7721 [13] and in the assay with SMMC-7721 [18] was “Active” throughout. Moreover, the inhibition entry (in assay [12]; with SMMC-7721 [15]; in assay [16]; in the assay with SMMC-7721 [17]; in the assay on SMMC-7721 [19]) was “Dose-dependent effect” in each case. The IC50 worked out at 5.8 µM in the assay on HCT-116 [3]; 7.6 µM with HeLa [4]; 9.6 µM with SMMC-7721 [5]; 3.5 µM in the assay on NCI-H460 [6]; 10.5 µM in the assay with BGC-823 [9]. Further, the outcome in the assay with SMMC-7721 [14] was inactive.

For `CCC(=O)[C@@H](C)[C@H]1O[C@@](O)([C@H](C)C(=O)OC[C@H](C)[C@H]2CC[C@]3(C)C[C@@H]4[C@H](CO)C[C@@H](O)[C@H]4[C@@](C)(O)C/C=C/23)[C@H](C)C[C@H]1C`, the IC50 in the assay with HCT-116 [3] stood at 6.7 µM; with HeLa [4], 6.7 µM; in the assay on SMMC-7721 [5], 8.9 µM; in the assay with NCI-H460 [6], 4.1 µM; with BGC-823 [9], 7 µM.

For `CCC(=O)[C@@H](C)[C@H]1O[C@@](O)([C@@H](C)C(=O)OC[C@H](C)[C@H]2CC[C@]3(C)C[C@@H]4[C@H](CO)C[C@@H](O)[C@H]4[C@@](C)(O)C/C=C/23)[C@H](C)C[C@H]1C`, the IC50 is 8 µM in the assay on HCT-116 [3]; 9.3 µM with HeLa [4]; 14.1 µM with SMMC-7721 [5]; 6.1 µM in the assay on NCI-H460 [6]; 9.5 µM in the assay on BGC-823 [9].

As for `CC(C)[C@@]1(O)CC[C@]2(C)C[C@@H]3[C@H](CO)C[C@@H](O)[C@H]3[C@@](C)(O)C/C=C\21`, the inhibition entry with NCI-H460 [1], in the assay with HCT-116 [2], in the assay with HeLa [7], in the assay on SMMC-7721 [8] and in the assay with BGC-823 [10] was “inactive” each time. In addition, the IC50 in the assay on HCT-116 [3], with HeLa [4], with SMMC-7721 [5], with NCI-H460 [6] and with BGC-823 [9] was above 100 µM throughout.
